According to ChEMBL document CHEMBL3758120, “Synthesis and Mechanism Studies of 1,3-Benzoazolyl Substituted Pyrrolo[2,3-b]pyrazine Derivatives as Nonintercalative Topoisomerase II Catalytic Inhibitors” (J Med Chem, 2016):
Activity calls are given as the source filed them. No cut-off for these calls is given here.

Columns and labels:
[1] = Antiproliferative activity against human MDA-MB-201 cells after 48 hrs by MTT assay; assay type: functional, cell-based
Method in brief: (§1)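 Cells seeded at 5000 per well and left overnight, then exposed to increasing concentrations (0-50 μM) for 48 h. […] HL-60/MX2 is a mitoxantrone-selected HL-60 derivative with reduced Topo IIα/β.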

[2] = target: T1, DNA topoisomerase 1 (Homo sapiens) (UniProt P11387); experiment: Inhibition of recombinant human topoisomerase 1-mediated relaxation of supercoiled pBR322 DNA at 50 uM incubated for 30 mins by agarose gel electrophoresis
T1 sequence (whole entry): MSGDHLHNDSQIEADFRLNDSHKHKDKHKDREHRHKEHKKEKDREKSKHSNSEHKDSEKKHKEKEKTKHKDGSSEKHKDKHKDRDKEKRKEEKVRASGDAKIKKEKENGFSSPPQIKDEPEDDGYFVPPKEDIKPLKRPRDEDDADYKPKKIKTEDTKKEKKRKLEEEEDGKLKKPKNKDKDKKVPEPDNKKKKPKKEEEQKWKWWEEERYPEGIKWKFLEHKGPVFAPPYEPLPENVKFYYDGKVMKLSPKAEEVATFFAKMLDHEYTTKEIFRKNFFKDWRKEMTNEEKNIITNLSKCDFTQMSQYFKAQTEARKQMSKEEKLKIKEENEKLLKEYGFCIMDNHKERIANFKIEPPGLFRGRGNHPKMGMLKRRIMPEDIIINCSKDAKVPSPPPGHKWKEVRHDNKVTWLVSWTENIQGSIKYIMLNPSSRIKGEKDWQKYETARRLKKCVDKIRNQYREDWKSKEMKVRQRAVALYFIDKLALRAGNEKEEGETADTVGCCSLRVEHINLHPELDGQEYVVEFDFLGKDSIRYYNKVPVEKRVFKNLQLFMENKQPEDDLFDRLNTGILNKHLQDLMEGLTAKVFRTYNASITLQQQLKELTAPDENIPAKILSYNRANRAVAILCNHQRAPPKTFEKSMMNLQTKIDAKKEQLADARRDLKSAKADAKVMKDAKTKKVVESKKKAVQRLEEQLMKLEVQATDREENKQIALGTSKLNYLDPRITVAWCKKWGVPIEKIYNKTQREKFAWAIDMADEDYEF
Method in brief: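 Supercoiled pBR322 relaxed by Topo I with compound, incubated 30 min at 37 °C, stopped with 1% SDS dye, run on 1% agarose 1 h at 90 V in TAE, stained and imaged under UV; camptothecin as reference.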

[3] = target: DNA topoisomerase 2-alpha (Homo sapiens, UniProt P11388); experiment: Inhibition of purified human topoisomerase 2-mediated relaxation of supercoiled pBR322 DNA at 50 uM incubated for 30 mins by agarose gel electrophoresis
DNA topoisomerase 2-alpha, sequence (P11388 whole entry): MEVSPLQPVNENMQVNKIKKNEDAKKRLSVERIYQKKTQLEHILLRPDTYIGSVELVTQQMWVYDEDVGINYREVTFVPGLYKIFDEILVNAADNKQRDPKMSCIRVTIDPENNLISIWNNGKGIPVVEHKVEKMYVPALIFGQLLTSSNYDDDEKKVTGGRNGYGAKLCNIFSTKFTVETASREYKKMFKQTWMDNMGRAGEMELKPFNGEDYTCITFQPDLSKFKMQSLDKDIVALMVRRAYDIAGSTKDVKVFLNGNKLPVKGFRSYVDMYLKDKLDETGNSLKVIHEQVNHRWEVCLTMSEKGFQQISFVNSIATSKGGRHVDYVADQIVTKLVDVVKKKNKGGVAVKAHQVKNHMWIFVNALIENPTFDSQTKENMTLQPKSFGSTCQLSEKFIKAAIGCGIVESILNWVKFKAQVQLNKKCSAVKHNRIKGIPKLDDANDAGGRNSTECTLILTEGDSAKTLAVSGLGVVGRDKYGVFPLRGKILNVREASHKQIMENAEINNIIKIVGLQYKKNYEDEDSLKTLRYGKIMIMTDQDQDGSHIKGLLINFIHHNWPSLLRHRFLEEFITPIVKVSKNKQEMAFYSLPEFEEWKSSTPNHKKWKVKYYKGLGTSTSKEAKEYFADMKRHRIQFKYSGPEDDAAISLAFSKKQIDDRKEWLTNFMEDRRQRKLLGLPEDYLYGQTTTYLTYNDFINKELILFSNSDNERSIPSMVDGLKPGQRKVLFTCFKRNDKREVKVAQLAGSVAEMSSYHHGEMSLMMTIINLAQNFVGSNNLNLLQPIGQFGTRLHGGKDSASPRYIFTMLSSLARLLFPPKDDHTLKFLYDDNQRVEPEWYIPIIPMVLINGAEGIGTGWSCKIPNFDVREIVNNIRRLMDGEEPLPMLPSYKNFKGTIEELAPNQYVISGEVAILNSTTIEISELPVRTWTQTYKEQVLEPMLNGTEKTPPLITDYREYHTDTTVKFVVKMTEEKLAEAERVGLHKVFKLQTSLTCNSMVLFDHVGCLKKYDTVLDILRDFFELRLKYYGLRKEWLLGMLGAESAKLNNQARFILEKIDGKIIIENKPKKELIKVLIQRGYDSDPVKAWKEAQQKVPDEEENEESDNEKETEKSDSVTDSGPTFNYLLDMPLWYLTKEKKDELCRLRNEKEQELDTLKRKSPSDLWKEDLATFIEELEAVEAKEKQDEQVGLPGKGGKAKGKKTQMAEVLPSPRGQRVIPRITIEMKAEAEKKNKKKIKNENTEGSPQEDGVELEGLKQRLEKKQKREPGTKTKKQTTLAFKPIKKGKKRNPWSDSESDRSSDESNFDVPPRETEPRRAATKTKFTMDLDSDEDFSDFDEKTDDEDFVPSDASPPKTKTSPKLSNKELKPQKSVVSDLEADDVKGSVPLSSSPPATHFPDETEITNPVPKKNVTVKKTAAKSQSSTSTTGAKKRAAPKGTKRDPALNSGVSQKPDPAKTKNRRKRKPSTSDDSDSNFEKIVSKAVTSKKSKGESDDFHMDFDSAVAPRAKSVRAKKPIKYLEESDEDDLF
Method in brief: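 Reactions contained 0.2 μg supercoiled pBR322 in 50 mM Tris-HCl pH 8.0, 150 mM NaCl, 10 mM MgCl2, 0.5 mM DTT, 30 μg/ml BSA, normally 2 mM ATP (1, 2 or 4 mM in ATP-competition runs). Started with 1 U human Topo II, 30 min at 37 °C, stopped with sarcosyl buffer, run on 1% agarose 1.5 h at 75 V, gel-stained and imaged under UV.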

Raji = experiment: Antiproliferative activity against human Raji cells after 48 hrs by MTT assay; assay type: functional, cell-based; method in brief: as §1
A549 = experiment: Antiproliferative activity against human A549 cells after 48 hrs by MTT assay; assay type: functional, cell-based; conditions: A549, 48 h; method in brief: as §1
[4] = Antiproliferative activity against human HL60/MX2 cells after 48 hrs by MTT assay; assay type: functional, cell-based; conditions: HL60/MX2, 48 h; method in brief: as §1
K562 = experiment: Antiproliferative activity against human K562 cells after 48 hrs by MTT assay; assay type: functional, cell-based; conditions: K562, 48 h; method in brief: as §1
[5] = Antiproliferative activity against human HL60 cells after 48 hrs by MTT assay; assay type: functional, cell-based; conditions: HL-60, 48 h; method in brief: as §1
HEK293 = experiment: Cytotoxicity against HEK293 cells after 48 hrs by MTT assay; assay type: cell-based; conditions: Homo sapiens, HEK293, 48 h
HeLa = experiment: Antiproliferative activity against human HeLa cells after 48 hrs by MTT assay; assay type: functional, cell-based; method in brief: as §1
HL-60 = experiment: Resistance index, ratio of IC50 for human HL60/MX2 cells to IC50 for HL60 cells; assay type: functional
Method in brief: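 Resistance index calculated as MTT-derived IC50 (48 h exposure, 0-50 μM, A570 readout) in HL-60/MX2 divided by IC50 in parental HL-60.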

SMILES	inhibition [2]	inhibition [3]	IC50 (Raji)	IC50 (A549)	IC50 (K562)	IC50 (HeLa)	IC50 [1]	IC50 [4]	IC50 [5]	IC50 (HEK293)	Ratio IC50 (HL-60)
N#Cc1nc2c(-c3nc4ccccc4[nH]3)c(N)n(CCc3cc4ccccc4[nH]3)c2nc1C#N	inactive	inactive	> 50 µM	> 50 µM	> 50 µM	> 50 µM	> 50 µM	> 50 µM	> 50 µM	> 50 µM	–
N#Cc1nc2c(-c3nc4ccccc4[nH]3)c(N)n(CCc3ccccc3)c2nc1C#N	–	inactive	15.4 µM	> 50 µM	> 50 µM	> 50 µM	> 50 µM	> 50 µM	> 50 µM	> 50 µM	–
CCN(CC)CCn1c(N)c(-c2nc3cc(Cl)ccc3[nH]2)c2nc(C#N)c(C#N)nc21	–	inactive	31.5 µM	> 50 µM	> 50 µM	> 50 µM	> 50 µM	9.29 µM	> 50 µM	> 50 µM	–
N#Cc1nc2c(-c3nc4ccccc4[nH]3)c(N)n(CCN3CCOCC3)c2nc1C#N	inactive	inactive	2.88 µM	> 50 µM	> 50 µM	> 50 µM	> 50 µM	> 50 µM	9.04 µM	22.3 µM	–
N#Cc1nc2c(-c3nc4ccccc4[nH]3)c(N)n(CCCNc3ccccc3)c2nc1C#N	–	–	–	–	–	26.3 µM	–	–	6.92 µM	–	–
N#Cc1nc2c(-c3nc4ccccc4o3)c(N)n(CCCN3CCCCC3)c2nc1C#N	–	inactive	3.19 µM	8.67 µM	> 50 µM	12.2 µM	32.2 µM	5.45 µM	3.82 µM	19.2 µM	1.4
CCN(CC)CCn1c(N)c(-c2nc3ccccc3n2C)c2nc(C#N)c(C#N)nc21	–	inactive	2.08 µM	> 50 µM	> 50 µM	> 50 µM	> 50 µM	3.25 µM	8.8 µM	25.4 µM	0.4
COc1ccc(CCn2c(N)c(-c3nc4ccccc4[nH]3)c3nc(C#N)c(C#N)nc32)cc1	inactive	inactive	2.78 µM	> 50 µM	> 50 µM	> 50 µM	> 50 µM	> 50 µM	> 50 µM	> 50 µM	–
CN(C)CCCCn1c(N)c(C#N)c2nc(C#N)c(C#N)nc21	–	inactive	–	–	–	> 50 µM	–	–	12.9 µM	–	–
CN(C)CCn1c(N)c(-c2nc3ccccc3n2C)c2nc(C#N)c(C#N)nc21	–	inactive	46.5 µM	> 50 µM	> 50 µM	> 50 µM	> 50 µM	4.68 µM	> 50 µM	> 50 µM	–

Second part, led by results:

inhibition [2]	inhibition [3]	IC50 (Raji)	IC50 (A549)	IC50 (K562)	IC50 (HeLa)	SMILES	IC50 [1]	IC50 [4]	IC50 [5]	IC50 (HEK293)	Ratio IC50 (HL-60)
inactive	inactive	5.52 µM	> 50 µM	> 50 µM	> 50 µM	N#Cc1nc2c(-c3nc4ccccc4[nH]3)c(N)n(CCO)c2nc1C#N	> 50 µM	> 50 µM	> 50 µM	> 50 µM	–
–	–	–	–	–	10.8 µM	CN(C)CCCCCn1c(N)c(-c2nc3ccccc3[nH]2)c2nc(C#N)c(C#N)nc21	–	–	3.42 µM	–	–
inactive	inactive	> 50 µM	> 50 µM	> 50 µM	> 50 µM	CCn1c(N)c(-c2nc3ccccc3[nH]2)c2nc(C#N)c(C#N)nc21	> 50 µM	> 50 µM	> 50 µM	> 50 µM	–
–	Active	3.11 µM	> 50 µM	10.7 µM	16.5 µM	CN(C)CCCn1c(N)c(-c2nc3cc(Cl)ccc3[nH]2)c2nc(C#N)c(C#N)nc21	28.1 µM	5.31 µM	2.93 µM	11.7 µM	1.8
–	Active	1.62 µM	> 50 µM	4.83 µM	24.4 µM	CCN(CC)CCCn1c(N)c(-c2nc3cc(Cl)ccc3[nH]2)c2nc(C#N)c(C#N)nc21	23.2 µM	2.46 µM	3.47 µM	8.42 µM	0.7
–	Active	0.95 µM	12.1 µM	1.93 µM	3.12 µM	CN(C)CCCCn1c(N)c(-c2nc3cc(Cl)ccc3[nH]2)c2nc(C#N)c(C#N)nc21	3.28 µM	0.58 µM	1.48 µM	4.73 µM	0.4
inactive	inactive	> 50 µM	> 50 µM	> 50 µM	> 50 µM	N#Cc1nc2c(-c3nc4ccccc4[nH]3)c(N)n(CCCO)c2nc1C#N	> 50 µM	> 50 µM	> 50 µM	> 50 µM	–
inactive	inactive	> 50 µM	> 50 µM	6.48 µM	> 50 µM	N#Cc1nc2c(-c3nc4ccccc4[nH]3)c(N)n(CCN3CCCC3)c2nc1C#N	> 50 µM	> 50 µM	4.76 µM	18.3 µM	–
inactive	inactive	14.4 µM	> 50 µM	7.72 µM	> 50 µM	N#Cc1nc2c(-c3nc4ccccc4[nH]3)c(N)n(CCCN3CCOCC3)c2nc1C#N	> 50 µM	5.57 µM	> 50 µM	> 50 µM	–
–	Active	0.72 µM	2.27 µM	1.27 µM	3.64 µM	CCN(CC)CCCCn1c(N)c(-c2nc3cc(Cl)ccc3[nH]2)c2nc(C#N)c(C#N)nc21	2.84 µM	1.77 µM	0.82 µM	3.86 µM	2.2
–	inactive	11.8 µM	> 50 µM	11.3 µM	> 50 µM	CN(C)CCn1c(N)c(-c2nc3cc(Cl)ccc3[nH]2)c2nc(C#N)c(C#N)nc21	> 50 µM	> 50 µM	> 50 µM	> 50 µM	–
inactive	inactive	> 50 µM	1.97 µM	> 50 µM	> 50 µM	CCCn1c(N)c(-c2nc3ccccc3[nH]2)c2nc(C#N)c(C#N)nc21	> 50 µM	> 50 µM	45.2 µM	> 50 µM	–
inactive	inactive	1.96 µM	> 50 µM	8 µM	> 50 µM	CN(C)CCn1c(N)c(-c2nc3ccccc3s2)c2nc(C#N)c(C#N)nc21	> 50 µM	> 50 µM	1.67 µM	11.8 µM	–
inactive	inactive	> 50 µM	> 50 µM	> 50 µM	> 50 µM	Cn1c(N)c(-c2nc3ccccc3[nH]2)c2nc(C#N)c(C#N)nc21	> 50 µM	> 50 µM	> 50 µM	> 50 µM	–
